# Reference: paper PMC10333676 (Redox Biology, 2023)
# Key:
# [1] = target: T1, Mutant Magnetospirillum gryphiswaldense cereblon isoform 4 (MsCI4^WW/FF) (Magnetospirillum gryphiswaldense, UniProt A4TVL0, W36F/W59F); details: read-out: published Kd of MANT-uracil to MsCI4^WW/FF; cited from earlier work
# T1 sequence (A4TVL0 1-124 W36F/W59F): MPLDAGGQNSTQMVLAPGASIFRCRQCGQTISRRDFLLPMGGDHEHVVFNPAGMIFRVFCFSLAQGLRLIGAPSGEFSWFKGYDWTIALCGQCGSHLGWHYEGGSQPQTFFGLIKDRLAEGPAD
# [2] = target: T1, Mutant Magnetospirillum gryphiswaldense cereblon isoform 4 (MsCI4^WW/FF); assay: FRET-based competitive binding assay
# How it was run: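 Competitive FRET binding used mutant cereblon isoform 4 (MsCI4WW/FF) with the reporter ligand MANT-uracil. Buffer was 20 mM Tris pH 7.5, 150 mM NaCl, 5 mM 2-mercaptoethanol, final DMSO ≤0.02%. Tryptophan was read at ex 295/em 350 nm and FRET emission at 440 nm. Ligands were titrated to reduce the FRET signal, with MANT-uracil autofluorescence as blank and thalidomide as positive control; triplicates.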
# KEAP1 [3] = target: KEAP1 (Homo sapiens, UniProt Q14145); assay: KEAP1 degradation in HepG2 cells by western blotting; format: cell-based; details: for reduction of KEAP1 level: HepG2, 1 μM, 6 h
# KEAP1 (Homo sapiens, UniProt Q14145), sequence (Q14145 whole entry): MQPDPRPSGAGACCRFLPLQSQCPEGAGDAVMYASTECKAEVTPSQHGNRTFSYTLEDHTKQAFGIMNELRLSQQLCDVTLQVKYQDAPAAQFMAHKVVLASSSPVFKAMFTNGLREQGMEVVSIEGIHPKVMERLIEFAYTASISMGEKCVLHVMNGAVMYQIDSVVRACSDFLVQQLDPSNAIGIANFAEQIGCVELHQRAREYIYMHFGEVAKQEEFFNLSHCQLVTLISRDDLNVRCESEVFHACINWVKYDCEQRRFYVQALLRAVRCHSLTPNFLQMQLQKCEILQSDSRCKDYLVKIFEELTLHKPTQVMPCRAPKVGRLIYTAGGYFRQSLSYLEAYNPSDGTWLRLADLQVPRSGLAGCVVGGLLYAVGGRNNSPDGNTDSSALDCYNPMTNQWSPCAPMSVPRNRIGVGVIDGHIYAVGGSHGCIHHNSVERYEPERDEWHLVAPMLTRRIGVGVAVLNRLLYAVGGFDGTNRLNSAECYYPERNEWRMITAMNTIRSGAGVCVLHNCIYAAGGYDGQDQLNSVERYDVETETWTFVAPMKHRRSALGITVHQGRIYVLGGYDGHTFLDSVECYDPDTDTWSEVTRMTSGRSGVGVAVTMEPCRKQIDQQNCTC
# How it was run: (§1)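 CRBN-knockdown HepG2 clones were made with pGIPZ lentiviral shRNA (virus from transfected HEK293T, with 5 μg/mL polybrene) and GFP-FACS sorting. Lysates were western blotted and densitometry came from three independent experiments.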
# KEAP1 [4] = target: T2, KEAP1 (Mus musculus, UniProt Q9Z2X8); assay: KEAP1 degradation in AML12 cells by western blotting; format: cell-based
# T2 sequence (Q9Z2X8 whole entry): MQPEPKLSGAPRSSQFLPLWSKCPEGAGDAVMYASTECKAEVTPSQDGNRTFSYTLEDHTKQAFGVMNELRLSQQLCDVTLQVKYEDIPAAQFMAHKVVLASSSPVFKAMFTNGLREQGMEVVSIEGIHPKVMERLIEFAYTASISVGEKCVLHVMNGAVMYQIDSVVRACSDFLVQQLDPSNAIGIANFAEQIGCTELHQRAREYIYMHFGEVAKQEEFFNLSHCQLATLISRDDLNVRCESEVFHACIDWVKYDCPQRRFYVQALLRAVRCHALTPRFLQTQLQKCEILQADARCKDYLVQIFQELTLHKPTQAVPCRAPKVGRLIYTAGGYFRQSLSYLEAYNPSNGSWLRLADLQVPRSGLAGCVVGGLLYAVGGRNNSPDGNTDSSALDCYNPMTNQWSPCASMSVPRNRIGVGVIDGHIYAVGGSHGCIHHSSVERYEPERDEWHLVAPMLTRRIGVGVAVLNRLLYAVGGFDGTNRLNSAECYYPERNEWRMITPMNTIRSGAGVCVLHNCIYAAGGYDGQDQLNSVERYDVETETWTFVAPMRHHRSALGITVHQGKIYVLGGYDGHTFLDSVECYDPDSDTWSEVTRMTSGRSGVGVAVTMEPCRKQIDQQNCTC
# How it was run: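 AML12 cells got test compound for 24 h over a concentration series (DC50/Dmax) or 100 nM over a time course (DT50). Co-treatments: MG132 5 μM with 100 or 300 nM for 4 h; CQ 20 μM for 18 h, then 100 or 300 nM for 6 h; pomalidomide or TD-165 1 μM for 3 h, then 100 nM for 6 h. KEAP1 was read by western blot (RIPA, SDS-PAGE, PVDF, ECL) with densitometry from three independent experiments.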
# KEAP1 [5] = target: T2, KEAP1; assay: KEAP1 degradation in primary mouse hepatocytes by western blotting; format: cell-based; details: 1 to 1000 nM, 24 h
# How it was run: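 Primary hepatocytes from male C57BL6/N mice were collagenase-perfused and plated in medium 199 with 10% FBS, 10 nM dexamethasone and 23 mM HEPES. […] KEAP1 was read by western blot. DC50 and Dmax came from densitometry of three independent experiments.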
# NRF2 [6] = assay: Nuclear translocation of NRF2 in AML12 cells; format: cell-based, mouse
# How it was run: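 Nuclear fractionation: AML12 cells got test compound 300 nM for indicated times. Cells were pelleted (4000 G, 4 °C), extracted in nuclear buffer, frozen, then spun at 15,000 G for 20 min. Fractions were BCA-quantified and western blotted (GAPDH cytosolic, Lamin B nuclear loading controls), with densitometry from three independent experiments. Immunofluorescence: 100 or 300 nM for 3 h, 4% PFA, 0.1% Triton X-100, NRF2 stain, DAPI, confocal imaging.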
# NRF2 [7] = assay: Nuclear translocation of NRF2 in HepG2 cells; format: cell-based, human
# [8] = system: HMOX1, NQO1, GCLC and GCLM (the target genes of NRF2); assay: NRF2 target gene expression by qRT-PCR in AML12 cells; format: cell-based, mouse; details: AML12, 100 nM
# How it was run: (§2)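 Cells got test compound 100 nM for indicated times. RNA was extracted with TRIzol, reverse-transcribed, and HMOX1, NQO1, GCLC and GCLM were quantified by qRT-PCR. Values were normalized to GAPDH and expressed as relative levels by ΔΔCt.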
# [9] = system: HMOX1, NQO1, GCLC and GCLM (the target genes of NRF2); assay: NRF2 target gene expression by qRT-PCR in HepG2 cells; format: cell-based, human; details: HepG2, 100 nM
# How it was run: as §2
# AML12 cells [10] = assay: APAP-induced loss of cell viability; format: cell-based, mouse; details: AML12, APAP 15 mM, 24 h, MTT
# AML12 cells [11] = assay: APAP-induced ROS generation; format: cell-based, mouse; details: AML12, APAP 5 mM, 4 h, 300 nM of SD2267
# How it was run: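 AML12 mouse hepatocytes (DMEM/F-12, 10% FBS, ITS-pyruvate, dexamethasone 40 ng/mL) were seeded and exposed the next day to 5 mM APAP with or without test compound. After 4 h, cells were loaded with 50 μM DCF-DA in serum-free medium for 30 min at 37 °C and washed. Fluorescence was read at ex488/em525.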
# AML12 cells [12] = assay: APAP-induced mitochondrial ROS; format: cell-based, mouse; details: AML12, APAP 5 mM, 8 h
# How it was run: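 AML12 cells were exposed to 5 mM APAP with or without test compound for 8 h. They were then stained with 5 μM MitoSOX Red (mitochondrial ROS, red fluorescence) or 0.25 μg/mL JC-1 (green monomer fluorescence, rising as membrane potential falls). Intensities were read by flow cytometry; means ± SEMs, n = 3 per group.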
# [13] = system: primary mouse hepatocytes; assay: APAP-induced ROS generation; format: cell-based; details: 100 nM 6 h before APAP 20 mM
# How it was run: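 Primary hepatocytes came from 8–10-week male C57BL6/N mice by collagenase perfusion and were cultured in medium 199 with 10% FBS, 10 nM dexamethasone and 23 mM HEPES. The next day cells got test compound 100 nM for 6 h, then 50 μM DCF-DA (serum-free, 30 min, 37 °C), a wash and 20 mM APAP. Fluorescence (ex488/em525) was read every 20 min for 10 h; n = 4 per group.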
# [14] = In vivo pharmacokinetics in ICR mice; set-up: species or system mouse; details: for AUC / AUC(0-t) / Cmax / MRT / half-life: male, ICR, mouse, plasma
# How it was run: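 Male ICR mice (7–8 weeks, 30–35 g) received test compound at 3 mg/kg IP or PO. Plasma concentration–time profiles were measured and PK parameters were derived by non-compartmental analysis.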
# C57BL/6 N male mice = assay: Acetaminophen; format: in vivo, mouse
# CRBN = CRBN (Homo sapiens, UniProt Q96SW2); assay: CRBN protein level in HepG2 cells by western blotting; format: cell-based; details: HepG2, 100 or 300 nM, 24 h
# CRBN, sequence (Q96SW2 whole entry): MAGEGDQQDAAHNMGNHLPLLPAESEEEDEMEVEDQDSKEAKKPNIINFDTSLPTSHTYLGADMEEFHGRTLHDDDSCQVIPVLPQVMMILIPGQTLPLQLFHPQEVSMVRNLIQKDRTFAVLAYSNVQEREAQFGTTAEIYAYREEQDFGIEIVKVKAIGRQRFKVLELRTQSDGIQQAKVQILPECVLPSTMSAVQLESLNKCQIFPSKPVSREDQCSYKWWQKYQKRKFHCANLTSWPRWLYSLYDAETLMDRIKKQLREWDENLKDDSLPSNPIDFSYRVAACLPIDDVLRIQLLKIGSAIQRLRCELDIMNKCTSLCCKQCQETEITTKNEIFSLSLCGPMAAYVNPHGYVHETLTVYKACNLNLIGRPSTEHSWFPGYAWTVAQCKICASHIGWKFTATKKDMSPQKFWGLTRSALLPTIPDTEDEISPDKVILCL
# How it was run: as §1
# [15] = SD2267 3 mg/kg IP 2 h after APAP 250 mg/kg IP, 6 h
smiles,measurement,setting,value
"CNc1ccccc1C(=O)NCCn1ccc(=O)[nH]c1=O [MANT-uracil, 1-(N-2-MANT-imidoethyl)-uracil]",Kd,[1],3300 nM
Cc1ccc(C(CC(=O)O)c2cc(OCCCCCCCCNc3cccc4c3C(=O)N(C3CCC(=O)NC3=O)C4=O)c3c(c2)nnn3C)cc1CN1C[C@@H](C)Oc2ccccc2S1(=O)=O (stereo partly drawn) [SD2267],Ki,[2],57.7 ± 17.5 nM
same,Half-life (DT50) of KEAP1,"KEAP1 [3]; HepG2, 100 nM",2.6 h
same,reduction of KEAP1 level,KEAP1 [3],64%
same,Dmax at 0.3 µM,"KEAP1 [3]; HepG2, read-out: maximum degradation efficacy (Dmax)",82.3%
same,DC50,"KEAP1 [3]; read-out: half-maximal degradation concentration (DC50), HepG2, 24 h, 1 to 1000 nM",8.1 nM
same,KEAP1 levels in CRBN knockdown cells,"KEAP1 [3]; shCRBN #10 HepG2, 100 or 300 nM, 24 h",not affected
same,KEAP1 degradation in control cells,"KEAP1 [3]; shCon HepG2, 100 or 300 nM, 24 h",effectively degraded KEAP1
same,Half-life (DT50) of KEAP1,"KEAP1 [4]; AML12, 100 nM",2.2 h
same,KEAP1 degradation under autophagy inhibition by chloroquine,"KEAP1 [4]; AML12, CQ 20 μM 18 h prior to SD2267 100 or 300 nM 6 h",did not abolish
same,KEAP1 degradation in the presence of pomalidomide or TD-165,"KEAP1 [4]; AML12, POM 1 μM or TD-165 1 μM 3 h prior to SD2267 100 nM 6 h",attenuated
same,KEAP1 degradation in the presence of MG132,"KEAP1 [4]; AML12, SD2267 100 or 300 nM, MG132 5 μM, 4 h",could not degrade KEAP1
same,Dmax at 0.3 µM,"KEAP1 [4]; AML12, read-out: maximum degradation efficacy (Dmax)",76.5%
same,DC50,"KEAP1 [4]; read-out: half-maximal degradation concentration (DC50), AML12, 24 h, 1 to 1000 nM",16.8 nM
same,KEAP1 degradation,KEAP1 [5],dose-dependently degraded
same,"Nuclear NRF2 (nuclear fractionation, western blotting)","NRF2 [6]; AML12, 300 nM, within 3 h",significantly upregulated
same,"amount and nuclear localization of NRF2 (immunofluorescence, confocal microscopy)","NRF2 [6]; AML12, 100 or 300 nM, 3 h",increased
same,"Nuclear NRF2 (nuclear fractionation, western blotting)","NRF2 [7]; HepG2, 100 nM, within 3 h",significantly upregulated
same,"amount and nuclear localization of NRF2 (immunofluorescence, confocal microscopy)","NRF2 [7]; HepG2, 100 or 300 nM, 3 h",increased
same,"mRNA expression levels of HMOX1, NQO1, GCLC and GCLM",[8],significantly increased
same,mRNA expression levels of NRF2 target genes,[9],significantly increased
same,cell viability decreased by APAP,AML12 cells [10],significantly recovered
same,APAP-induced increase of DCF-DA fluorescence intensity,AML12 cells [11],significantly attenuated
same,APAP-induced increment of JC-1 green fluorescence intensity,AML12 cells [12],significantly reduced
same,MitoSOX Red fluorescence intensity versus APAP only,AML12 cells [12],significantly lower
same,APAP-induced ROS generation,[13],significantly reduced
same,Tmax,"[14]; PO, 3 mg/kg, mice, n = 3, median with range",80 [60–120] min
same,AUC,"[14]; ip, 3 mg/kg",7800 ng·h/mL
same,AUC(0-t),"[14]; ip, 3 mg/kg",7720 ng·h/mL
same,Cmax,"[14]; ip, 3 mg/kg",1970 ± 870 ng/mL
same,MRT,"[14]; ip, 3 mg/kg",4.83 h
same,half-life,"[14]; ip, 3 mg/kg",3.67 ± 0.283 h
same,AUC,"[14]; po, 3 mg/kg",597 ng·h/mL
same,AUC(0-t),"[14]; po, 3 mg/kg",497 ng·h/mL
same,Cmax,"[14]; po, 3 mg/kg",172 ± 116 ng/mL
same,MRT,"[14]; po, 3 mg/kg",12.1 h
same,half-life,"[14]; po, 3 mg/kg",12.3 ± 1.7 h
same,oral bioavailability,[14]; oral parameters much lower than those of IP,low oral bioavailability
same,KEAP1 protein level in the liver compared to APAP,"C57BL/6 N male mice; 1 mg/kg IP, western blotting, p = 0.08",a trend towards a decrease
same,increase of liver protein level of NRF2 and HO-1 versus APAP-only group,C57BL/6 N male mice; 3 mg/kg IP,significantly greater
same,phosphorylation of JNK induced by APAP in liver,C57BL/6 N male mice; 3 mg/kg IP,significantly reduced
same,hepatic necrosis (HE staining),"C57BL/6 N male mice; 3 mg/kg, 2 h post-treatment after APAP 250 mg/kg",significantly reduced
same,liver GSH to GSSG ratio decreased by APAP,C57BL/6 N male mice; 1 or 3 mg/kg IP,significantly and dose-dependently recovered
same,number of TUNEL-positive cells,"C57BL/6 N male mice; APAP + 3 mg/kg of SD2267, 369 in APAP-treated mice, HPF x400",123 cells per HPF
same,decrease of APAP-induced serum ALT increase,C57BL/6 N male mice; [15],~1.9 fold
same,decrease of APAP-induced serum AST increase,C57BL/6 N male mice; [15],~2.2 fold
same,CRBN degradation,CRBN,not degraded
Cc1ccc(C(CC(=O)O)c2cc(OCCCCCCCCNc3ccc4c(c3)C(=O)N(C3CCC(=O)NC3=O)C4=O)c3c(c2)nnn3C)cc1CN1C[C@@H](C)Oc2ccccc2S1(=O)=O (stereo partly drawn) [SD2268],Ki,[2],8150 ± 5710 nM
same,reduction of KEAP1 level,KEAP1 [3],7%
Cc1ccc(C(CC(=O)O)c2cc(OCCCCNc3cccc4c3C(=O)N(C3CCC(=O)NC3=O)C4=O)c3c(c2)nnn3C)cc1CN1C[C@@H](C)Oc2ccccc2S1(=O)=O (stereo partly drawn) [SD2269],Ki,[2],64.8 ± 13.2 nM
same,reduction of KEAP1 level,KEAP1 [3],no effect
